From ChEMBL document CHEMBL1139384, “First Cdc7 kinase inhibitors: pyrrolopyridinones as potent and orally active antitumor agents. 2. Lead discovery” (J Med Chem, 2009)
pIC50: −log10 of the molar value. Calls of active or inactive are those of the source. The calls are words filed in the database; no cut-off is given here.

Legend:
[1] = Cmax in Beagle dog at 10 mg/kg, po administered as single dose; format: ADME, organism-based, Canis lupus familiaris; set-up: dose 10 mg/kg, route oral; settings: in vivo
Procedure, shortened: (§1)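 Single iv or oral dose in 5% dextrose to overnight-fasted animals. Nu/Nu mice: males, 3 per route, saphenous bleeds to 24 h. Han-Wistar rats: males, 3 per route, jugular bleeds to 24 h. Beagle dogs: 2 per sex, iv and po crossover 2 weeks apart, jugular bleeds to 48 h. Plasma by LC/MS/MS; noncompartmental parameters, AUC by linear trapezoid with extrapolation.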

COLO 205 = experiment: Antiproliferative activity against human COLO205 cells after 72 hrs by luciferase based assay; format: functional, cell-based; settings: COLO 205, 72 h
[2] = Tmax in nu/nu mouse at 10 mg/kg, po administered as single dose; format: ADME, organism-based; set-up: dose 10 mg/kg, route oral; settings: in vivo
Procedure, shortened: (§2)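 Overnight-fasted male Nu/Nu mice got a single 10 mg/kg dose in 5% dextrose, iv or po, three mice per route. Saphenous blood was drawn at 0.083 (iv) or 0.25 (po), 0.5, 1, 6 and 24 h. Plasma was assayed by LC/MS/MS and analysed noncompartmentally. Tmax is the observed peak time, Vss = CL·MRT, and F is the ratio of dose-normalized AUC∞ po/iv.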

[3] = AUC (0 to infinity) in nu/nu mouse at 10 mg/kg, po administered as single dose; format: ADME, organism-based; set-up: time infinity, dose 10 mg/kg, route oral; settings: plasma; procedure, shortened: as §1
[4] = biological target: Cell division cycle 7-related protein kinase (Homo sapiens, UniProt O00311); experiment: Inhibition of human Cdc7 in human A2780 cells assessed as inhibition of Ser40 phosphorylation of Mcm2 protein at 3 uM up to 24 hrs; format: cell-based
Procedure, shortened: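 Time course in A2780 cells held at 3 µM for up to 24 h. Extracts were made in 50 mmol/L Tris-HCl pH 6.8, 1% SDS, 1 mmol/L DTT with 10 s sonication, loaded at 15 µg per lane, and immunoblotted with antiphosphopeptide antibodies to MCM2 Ser40 and Ser53. Cleaved caspase 3 was also probed.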

[5] = Antiproliferative activity against human […] cells after 72 hrs by luciferase based assay; format: functional, cell-based
Procedure, shortened: (§3)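 Cells seeded at 2500–5000/well in complete medium (RPMI1640, McCoy's or DMEM with 10% FCS, by line); compound added after 24 h, 72 h at 37 °C, 5% CO2.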

Insulin receptor = Insulin receptor (Homo sapiens, UniProt P06213); experiment: Inhibition of IR
OPM-2 = experiment: Antiproliferative activity against human OPM2 cells after 72 hrs by luciferase based assay; format: functional, cell-based; settings: OPM-2, 72 h; procedure, shortened: as §3
[6] = biological target: Cyclin-dependent kinase 4 (Homo sapiens, UniProt P11802); experiment: Inhibition of CDK4
[7] = Half life in Beagle dog at 5 mg/kg, iv administered as single dose; format: ADME, organism-based, Canis lupus familiaris; set-up: dose 5 mg/kg, route intravenous; settings: in vivo; procedure, shortened: as §1
MCF7 = experiment: Antiproliferative activity against human MCF7 cells after 72 hrs by luciferase based assay; format: functional, cell-based; settings: MCF7, 72 h
[8] = Cmax in Beagle dog at 5 mg/kg, iv administered as single dose; format: ADME, organism-based, Canis lupus familiaris; set-up: dose 5 mg/kg, route intravenous; settings: in vivo; procedure, shortened: as §1
[9] = biological target: RAC-alpha serine/threonine-protein kinase (Homo sapiens, UniProt P31749); experiment: Inhibition of AKT1
[10] = Volume of distribution at steady state in Wistar rat at 10 mg/kg, iv administered as single dose; format: ADME, organism-based; set-up: dose 10 mg/kg, route intravenous; settings: in vivo, read-out: Vdss
Procedure, shortened: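 Overnight-fasted male Han-Wistar rats got a single 10 mg/kg iv dose in 5% dextrose, three per leg. Jugular blood was drawn from 0.083 to 24 h. Urine was collected over 0–6 and 6–24 h. Plasma and urine were assayed by LC/MS/MS and analysed noncompartmentally. Vss = CL·MRT.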

[11] = biological target: Mitogen-activated protein kinase 11 (Homo sapiens, UniProt Q15759); experiment: Inhibition of P38beta
[12] = biological target: Serine/threonine-protein kinase NIM1 (Homo sapiens, UniProt Q8IY84); experiment: Inhibition of NIM1
Cytochrome P450 2C8 = Cytochrome P450 2C8 (Homo sapiens, UniProt P10632); experiment: Inhibition of human CYP2C8; format: ADME
[13] = Half life in nu/nu mouse at 10 mg/kg, po administered as single dose; format: ADME, organism-based; set-up: dose 10 mg/kg, route oral; settings: in vivo; procedure, shortened: as §1
HeLa = experiment: Inhibition of DNA synthesis in human HeLa cells at 3 uM assessed as bromodeoxyuridine incorporation after 24 hrs; format: functional; set-up: scale not given: the % may be the effect or the level left
Procedure, shortened: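 Logarithmically growing HeLa cells exposed to 3 µM for set times, labelled with 50 µM BrdU, fixed in 70% ethanol. DNA content by propidium iodide with RNase A, 30 min at 37 °C; BrdU by FITC anti-BrdU after 2N HCl denaturation; percent positive cells by FACS.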

[14] = Cmax in nu/nu mouse at 10 mg/kg, po administered as single dose; format: ADME, organism-based; set-up: dose 10 mg/kg, route oral; settings: in vivo; procedure, shortened: as §1
[15] = biological target: Cyclin-dependent kinase 5/CDK5 activator 1 (Homo sapiens, UniProt Q00535); experiment: Inhibition of CDK5/p25; format: protein-complex assay
[16] = Tmax in Wistar rat at 20 mg/kg, po administered as single dose; settings: in vivo
[17] = Cmax in nu/nu mouse at 10 mg/kg, iv administered as single dose; format: ADME, organism-based; set-up: dose 10 mg/kg, route intravenous; settings: in vivo; procedure, shortened: as §1
A2780 = experiment: Antiproliferative activity against human A2780 cells after 72 hrs by luciferase based assay; format: functional, cell-based; settings: Homo sapiens, A2780, 72 h
[18] = Oral bioavailability in Beagle dog at 10 mg/kg administered as single dose; format: ADME, organism-based, Canis lupus familiaris; settings: in vivo
Procedure, shortened: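 Overnight-fasted Beagle dogs, 2 per sex, in a crossover design: 5 mg/kg iv and 10 mg/kg po, two weeks apart, in 5% dextrose. Jugular blood was drawn up to 48 h, and urine was collected over 0–8, 8–24 and 24–48 h. Samples were assayed by LC/MS/MS and analysed noncompartmentally.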

Cytochrome P450 1A2 = Cytochrome P450 1A2 (Homo sapiens, UniProt P05177); experiment: Inhibition of human CYP1A2; format: ADME
[19] = biological target: Serine/threonine-protein kinase PAK 4 (Homo sapiens, UniProt O96013); experiment: Inhibition of PAK4
SW48 = experiment: Antiproliferative activity against human SW48 cells after 72 hrs by luciferase based assay; format: functional, cell-based; settings: SW48, 72 h; procedure, shortened: as §3
[20] = Inhibition of PDGFR
L-363 = experiment: Antiproliferative activity against human L363 cells after 72 hrs by luciferase based assay; format: functional, cell-based; settings: L-363, 72 h; procedure, shortened: as §3
[21] = biological target: Serine/threonine-protein kinase Chk1 (Homo sapiens, UniProt O14757); experiment: Inhibition of CHK1
[22] = Volume of distribution at steady state in nu/nu mouse at 10 mg/kg, iv administered as single dose; format: ADME, organism-based; set-up: dose 10 mg/kg, route intravenous; settings: in vivo, read-out: Vdss; procedure, shortened: as §2
Hepatocyte = experiment: Metabolic stability in rat hepatocytes assessed as intrinsic clearance at 1 uM; format: cell-based; settings: Liver
[23] = biological target: Cyclin-dependent kinase 9 (Homo sapiens, UniProt P50750); experiment: Inhibition of CDK9
[24] = biological target: STE20-like serine/threonine-protein kinase (Homo sapiens, UniProt Q9H2G2); experiment: Inhibition of STLK2
[25] = Cmax in Wistar rat at 20 mg/kg, po administered as single dose; settings: in vivo
[26] = biological target: Serine/threonine-protein kinase TAO3 (Homo sapiens, UniProt Q9H2K8); experiment: Inhibition of TAO3
[27] = biological target: Serine/threonine-protein kinase Nek6 (Homo sapiens, UniProt Q9HC98); experiment: Inhibition of NEK6
Serine/threonine-protein kinase Nek6, sequence (Q9HC98 whole entry): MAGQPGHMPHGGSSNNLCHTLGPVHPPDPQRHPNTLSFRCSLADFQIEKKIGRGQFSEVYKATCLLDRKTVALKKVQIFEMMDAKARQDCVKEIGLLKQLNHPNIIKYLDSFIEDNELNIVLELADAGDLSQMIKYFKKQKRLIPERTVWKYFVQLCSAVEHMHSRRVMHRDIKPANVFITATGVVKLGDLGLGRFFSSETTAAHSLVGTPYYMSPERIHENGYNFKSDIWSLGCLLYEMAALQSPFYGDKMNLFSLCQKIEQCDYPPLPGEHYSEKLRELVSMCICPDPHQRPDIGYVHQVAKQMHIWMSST

Cyclin-dependent kinase 4, sequence (P11802 whole entry): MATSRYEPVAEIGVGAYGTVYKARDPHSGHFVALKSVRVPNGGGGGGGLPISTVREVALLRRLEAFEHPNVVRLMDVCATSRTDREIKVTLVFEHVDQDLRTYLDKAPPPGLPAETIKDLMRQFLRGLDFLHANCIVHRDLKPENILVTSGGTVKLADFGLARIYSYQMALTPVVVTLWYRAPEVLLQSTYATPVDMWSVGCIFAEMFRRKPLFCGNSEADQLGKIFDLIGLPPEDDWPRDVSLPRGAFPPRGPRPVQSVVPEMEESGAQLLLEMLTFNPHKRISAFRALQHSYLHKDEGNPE
Cytochrome P450 1A2, sequence (P05177 whole entry): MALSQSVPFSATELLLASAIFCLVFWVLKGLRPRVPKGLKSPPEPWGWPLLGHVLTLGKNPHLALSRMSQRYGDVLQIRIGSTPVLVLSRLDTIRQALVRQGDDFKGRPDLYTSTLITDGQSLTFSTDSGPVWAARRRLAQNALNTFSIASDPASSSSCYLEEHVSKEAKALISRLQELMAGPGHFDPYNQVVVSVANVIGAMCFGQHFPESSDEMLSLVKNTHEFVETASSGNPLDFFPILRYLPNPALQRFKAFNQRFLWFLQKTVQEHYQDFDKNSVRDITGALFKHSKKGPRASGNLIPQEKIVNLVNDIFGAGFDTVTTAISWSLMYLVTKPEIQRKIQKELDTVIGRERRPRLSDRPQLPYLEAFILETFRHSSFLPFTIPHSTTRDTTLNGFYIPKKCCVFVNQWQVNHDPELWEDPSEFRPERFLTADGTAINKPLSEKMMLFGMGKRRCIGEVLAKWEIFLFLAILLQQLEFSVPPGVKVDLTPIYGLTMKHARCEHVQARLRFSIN
Cyclin-dependent kinase 5/CDK5 activator 1, sequence (Q00535 whole entry): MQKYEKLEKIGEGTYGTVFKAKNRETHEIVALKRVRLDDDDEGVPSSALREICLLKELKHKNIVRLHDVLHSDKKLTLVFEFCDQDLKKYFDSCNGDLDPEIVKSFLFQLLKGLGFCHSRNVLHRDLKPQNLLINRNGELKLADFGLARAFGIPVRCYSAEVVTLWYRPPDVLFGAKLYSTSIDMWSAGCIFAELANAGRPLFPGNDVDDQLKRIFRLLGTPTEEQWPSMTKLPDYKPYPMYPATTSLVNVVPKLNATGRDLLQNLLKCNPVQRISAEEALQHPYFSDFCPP
Cyclin-dependent kinase 5/CDK5 activator 1, sequence (Q15078 whole entry, further chain): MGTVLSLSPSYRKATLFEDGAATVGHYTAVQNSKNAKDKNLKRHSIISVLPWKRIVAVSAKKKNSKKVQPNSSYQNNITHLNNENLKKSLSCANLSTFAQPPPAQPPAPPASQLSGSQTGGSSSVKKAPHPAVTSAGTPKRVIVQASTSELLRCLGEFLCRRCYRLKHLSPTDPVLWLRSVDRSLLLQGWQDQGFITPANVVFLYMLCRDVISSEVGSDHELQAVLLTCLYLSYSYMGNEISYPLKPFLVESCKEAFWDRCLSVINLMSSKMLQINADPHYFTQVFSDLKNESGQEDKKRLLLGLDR
STE20-like serine/threonine-protein kinase, sequence (Q9H2G2 whole entry): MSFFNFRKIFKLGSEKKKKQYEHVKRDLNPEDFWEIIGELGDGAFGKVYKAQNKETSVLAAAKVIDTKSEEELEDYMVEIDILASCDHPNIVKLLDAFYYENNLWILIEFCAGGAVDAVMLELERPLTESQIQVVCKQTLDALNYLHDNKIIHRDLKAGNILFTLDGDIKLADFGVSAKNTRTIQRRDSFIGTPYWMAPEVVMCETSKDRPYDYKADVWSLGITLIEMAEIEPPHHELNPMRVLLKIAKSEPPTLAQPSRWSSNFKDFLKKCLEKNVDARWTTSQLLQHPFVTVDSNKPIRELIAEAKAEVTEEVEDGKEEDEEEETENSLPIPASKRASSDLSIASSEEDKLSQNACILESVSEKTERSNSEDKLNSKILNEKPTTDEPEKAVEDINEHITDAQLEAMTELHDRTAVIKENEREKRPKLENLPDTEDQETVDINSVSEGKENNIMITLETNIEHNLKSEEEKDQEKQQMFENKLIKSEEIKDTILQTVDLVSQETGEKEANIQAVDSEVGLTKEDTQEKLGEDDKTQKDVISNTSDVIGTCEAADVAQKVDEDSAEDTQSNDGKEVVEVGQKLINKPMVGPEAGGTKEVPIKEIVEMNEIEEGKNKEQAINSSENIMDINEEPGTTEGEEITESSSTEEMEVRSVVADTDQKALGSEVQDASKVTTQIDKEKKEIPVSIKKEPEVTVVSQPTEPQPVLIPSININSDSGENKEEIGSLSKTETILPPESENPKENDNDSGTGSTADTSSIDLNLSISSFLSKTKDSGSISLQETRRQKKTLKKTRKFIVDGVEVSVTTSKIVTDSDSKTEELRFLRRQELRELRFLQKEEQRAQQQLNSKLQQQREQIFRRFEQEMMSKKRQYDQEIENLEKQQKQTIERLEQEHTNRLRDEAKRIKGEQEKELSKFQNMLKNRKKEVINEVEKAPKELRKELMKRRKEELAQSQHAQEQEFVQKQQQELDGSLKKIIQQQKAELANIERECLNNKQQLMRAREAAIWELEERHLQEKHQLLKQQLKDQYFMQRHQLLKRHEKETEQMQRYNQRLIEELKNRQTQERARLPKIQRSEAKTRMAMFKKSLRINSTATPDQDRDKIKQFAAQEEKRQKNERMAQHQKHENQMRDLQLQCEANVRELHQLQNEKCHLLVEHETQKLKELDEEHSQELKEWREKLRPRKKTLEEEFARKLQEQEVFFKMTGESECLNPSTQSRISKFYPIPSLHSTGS
Mitogen-activated protein kinase 11, sequence (Q15759 whole entry): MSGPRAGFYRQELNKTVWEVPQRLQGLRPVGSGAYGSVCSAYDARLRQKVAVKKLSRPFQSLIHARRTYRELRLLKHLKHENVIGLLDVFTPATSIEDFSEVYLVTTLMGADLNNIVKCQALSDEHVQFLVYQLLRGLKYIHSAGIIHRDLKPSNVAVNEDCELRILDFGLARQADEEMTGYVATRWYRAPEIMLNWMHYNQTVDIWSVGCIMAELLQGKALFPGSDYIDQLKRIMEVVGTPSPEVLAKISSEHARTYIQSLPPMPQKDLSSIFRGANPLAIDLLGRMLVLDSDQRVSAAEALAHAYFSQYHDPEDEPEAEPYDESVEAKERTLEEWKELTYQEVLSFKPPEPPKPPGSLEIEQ
Serine/threonine-protein kinase NIM1, sequence (Q8IY84 whole entry): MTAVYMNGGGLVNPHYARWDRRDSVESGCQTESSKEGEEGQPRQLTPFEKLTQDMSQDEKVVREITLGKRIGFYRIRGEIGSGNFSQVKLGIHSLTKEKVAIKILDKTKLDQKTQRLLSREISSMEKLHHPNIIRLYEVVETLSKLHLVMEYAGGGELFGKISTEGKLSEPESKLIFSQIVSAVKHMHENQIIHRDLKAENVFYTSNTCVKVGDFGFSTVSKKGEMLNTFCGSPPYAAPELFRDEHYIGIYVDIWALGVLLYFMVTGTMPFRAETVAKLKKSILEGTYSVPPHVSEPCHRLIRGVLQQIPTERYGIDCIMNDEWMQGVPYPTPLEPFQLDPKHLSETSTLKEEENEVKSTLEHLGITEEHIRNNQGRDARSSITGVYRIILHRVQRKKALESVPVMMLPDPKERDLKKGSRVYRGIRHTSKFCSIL
Serine/threonine-protein kinase PAK 4, sequence (O96013 whole entry): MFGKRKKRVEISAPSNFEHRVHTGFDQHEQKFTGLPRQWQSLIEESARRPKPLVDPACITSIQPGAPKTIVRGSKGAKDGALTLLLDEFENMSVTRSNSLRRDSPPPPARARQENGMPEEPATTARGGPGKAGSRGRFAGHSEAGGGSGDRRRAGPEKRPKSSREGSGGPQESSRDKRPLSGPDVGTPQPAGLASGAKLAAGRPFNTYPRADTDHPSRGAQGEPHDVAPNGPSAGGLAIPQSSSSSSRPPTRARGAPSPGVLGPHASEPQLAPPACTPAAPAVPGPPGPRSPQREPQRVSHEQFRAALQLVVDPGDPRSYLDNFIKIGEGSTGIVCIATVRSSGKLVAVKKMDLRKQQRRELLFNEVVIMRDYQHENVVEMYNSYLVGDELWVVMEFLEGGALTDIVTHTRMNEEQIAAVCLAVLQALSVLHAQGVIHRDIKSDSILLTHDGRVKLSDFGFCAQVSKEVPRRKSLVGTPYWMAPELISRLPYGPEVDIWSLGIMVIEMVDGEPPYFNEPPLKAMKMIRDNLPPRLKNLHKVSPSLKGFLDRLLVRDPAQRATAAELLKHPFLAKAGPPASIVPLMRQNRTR
Cytochrome P450 2C8, sequence (P10632 whole entry): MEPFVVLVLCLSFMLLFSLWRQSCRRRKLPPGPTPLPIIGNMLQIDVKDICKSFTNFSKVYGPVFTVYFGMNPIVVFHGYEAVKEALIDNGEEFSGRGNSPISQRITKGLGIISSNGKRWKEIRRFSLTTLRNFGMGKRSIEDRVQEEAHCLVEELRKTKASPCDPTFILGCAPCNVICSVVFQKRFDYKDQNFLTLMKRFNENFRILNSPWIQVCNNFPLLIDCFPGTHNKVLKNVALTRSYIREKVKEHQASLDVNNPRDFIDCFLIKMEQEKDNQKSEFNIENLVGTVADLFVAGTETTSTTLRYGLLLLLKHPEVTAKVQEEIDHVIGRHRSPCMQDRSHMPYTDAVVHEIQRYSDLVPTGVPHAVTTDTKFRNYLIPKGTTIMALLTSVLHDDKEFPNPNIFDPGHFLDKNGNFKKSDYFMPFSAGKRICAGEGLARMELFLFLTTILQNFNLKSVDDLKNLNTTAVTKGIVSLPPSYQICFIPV

SMILES: Nc1nccc(-c2cc3c([nH]2)[C@@H](CCF)CNC3=O)n1
- Cmax [1]: 5.5 µM
- pIC50 (COLO 205): 6.30
- Tmax [2]: 30 min
- AUC(0-inf) [3]: 5 µM·h
- Activity [4]: Active
- pIC50 [5]: 6.40
- pIC50 (Insulin receptor): < 5.40
- pIC50 (OPM-2): 5.43
- pIC50 [6]: < 5.40
- half-life [7]: 36 min
- pIC50 (MCF7): 5.96
- Cmax [8]: 8.9 µM
- pIC50 [9]: < 5.40
- Vd [10]: 2.1 L/kg
- pIC50 [11]: < 5.40
- pIC50 [12]: < 5.40
- Activity (Cytochrome P450 2C8): Not Active
- half-life [13]: 60 min
- Activity (HeLa): 3%
- Cmax [14]: 2.6 µM
- pIC50 [15]: 5.79
- Tmax [16]: 18 min
- Cmax [17]: 20.3 µM
- pIC50 (A2780): 6.30
- bioavailability [18]: 51%
- Activity (Cytochrome P450 1A2): Not Active
- pIC50 [19]: < 5.40
- pIC50 (SW48): 6.05
- pIC50 [20]: < 5.40
- pIC50 (L-363): 5.89
- pIC50 [21]: < 5.40
- Vd [22]: 2.6 L/kg
- CL (mL.min-1.kg-1) (Hepatocyte): 5
- pIC50 [23]: 7.55
- pIC50 [24]: < 5.40
- Cmax [25]: 2 µM
- pIC50 [26]: 6.90
- pIC50 [27]: < 5.40
